S1P1 ag pot – S1P1 agonists and agonism potentiators, primary screen, cell-based, primary and confirmation screens, CRE-bla reporter. Sphingosine 1-phosphate receptor 1 (Homo sapiens), P21453. S1P1 CRE-bla cells, forskolin, beta-lactamase FRET, potentiator mode; S1P1 agonist co-added at EC20, 2 nM; 100% = saturating reference agonist, 0% = basal. activation, % at 9.5 µM. 0.57% of 56,000 active;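 active = activation above a cutoff set at the mean activation of all tested compounds plus 3 SD, cut at about 54% in these data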;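 note: forskolin at 4 µM as EC80 and the EC20 agonist is SEW2871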
Target sequence (P21453 whole entry, looked up): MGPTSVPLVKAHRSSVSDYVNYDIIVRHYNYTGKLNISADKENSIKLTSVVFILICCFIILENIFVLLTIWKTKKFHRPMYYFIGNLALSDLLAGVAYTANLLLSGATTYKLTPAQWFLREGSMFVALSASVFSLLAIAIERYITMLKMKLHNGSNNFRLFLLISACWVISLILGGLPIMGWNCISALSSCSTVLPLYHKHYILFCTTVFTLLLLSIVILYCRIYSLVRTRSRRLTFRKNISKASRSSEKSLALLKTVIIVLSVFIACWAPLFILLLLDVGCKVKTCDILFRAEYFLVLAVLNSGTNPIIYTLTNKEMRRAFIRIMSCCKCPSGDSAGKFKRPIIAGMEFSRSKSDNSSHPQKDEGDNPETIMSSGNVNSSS
S1P3 agonist – human S1P3 receptor agonists, primary screen, cell-based, primary and confirmation, NFAT-BLA reporter | 0.1% of 60,000 active | AID 373, 2006 | activation, % at 4.5 µM | S1P3 NFAT-BLA reporter cells, agonism, FRET ratio; relative to 1 µM S1P, basal subtracted | Sphingosine 1-phosphate receptor 3 (Homo sapiens), Q99500;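 active = activation above the screen-wide mean plus 3 SD, cut at about 4.5% in these data, passing the limit was not always enough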
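Benchmarks: high control 1 µM S1P / System: stable CHO line with human S1P3, Gα16, NFAT-BLA reporter / Dosing: single compound concentration, 4.5 µM final / Timing: 4 h compound at 37 °C, 2 h substrate at RT / Measured by: FRET β-lactamase substrate fluorescence, excitation 405 nm, 460/535 nm emission ratio, background-subtracted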
5HT1E antag – 5-HT1E receptor antagonists, primary screen, cell-based, HTS; 5-hydroxytryptamine receptor 1E (Homo sapiens), P28566; CHO 5-HT1E Ga15 NFAT-bla reporter, FRET, antagonist; inhibition, % at 6 µM; 0.99% of 65,000 active;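 active = inhibition above a set limit, the mean inhibition across every tested compound plus 3 SD, cut at about 29% in these data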;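 note: signal is the 460 over 535 nm emission ratio of beta-lactamase substrate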
HTR1A agonist – human 5-HT1a receptor agonists, primary screen, cell-based, CHO, Ga15 NFAT-bla reporter; 5-hydroxytryptamine receptor 1A (Homo sapiens), P08908; CHO 5-HT1a Ga15 NFAT-bla reporter, FRET ratio; 0% basal, 100% maximal reference agonist; activation, % at 10 µM; 0.56% of 65,000 active; AID 567, 2006;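 active = activation above the screen-wide mean activation plus 3 SD, cut at about 19% in these data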
5HT1E ag – 5-HT1E receptor agonists, primary screen, cell-based, HTS; 5-hydroxytryptamine receptor 1E (Homo sapiens), P28566; CHO 5-HT1E Ga15 NFAT-bla reporter, FRET; 0% DMSO wells, 100% control agonist wells; activation, % at 6 µM; 0.69% of 65,000 active; AID 574, 2007;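 active = activation above a set limit, the screen-wide mean activation plus 3 SD, cut at about 8.5% in these data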
5-HT1A blocker – human 5-HT1a receptor antagonists, primary screen, cell-based, CHO, Ga15 NFAT-bla reporter | CHO 5-HT1a Ga15 NFAT-bla reporter, antagonist mode | AID 612, 2007 | 0.68% of 62,000 active | inhibition, % at 10 µM;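 active = inhibition above the mean of all tested compounds plus 3 SD, cut at about 43% in these data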;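 note: receptor stimulated by 5-CT agonist at 100 nM near EC80; beta-lactamase reporter measured by ratiometric fluorescence of a cleavable substrate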
Each line names hits and unclear results; the compound was inactive in the other large screens. Sampled rows, rich in hits. Any-hit rate of the full collection: about 2.9%.

Cc1cc(-c2nnc3sc(C4CCCCC4)nn23)n[nH]1	none
O=C(O)C1C2C=CC(C2)C1C(=O)NCCCn1ccnc1 (stereo not given)	none
Cc1ccc(-c2nnn(CC(=O)N(c3ccc(F)cc3)C(C(=O)NC3CCCC3)c3ccco3)n2)o1 (stereo not given)	none
CCOC(=O)c1[nH]c2c(c1C)C(=O)CC(c1ccc(F)cc1)C2 (stereo not given)	5HT1E antag 58
Cc1c(O)c(CN2CCCCC2)cc2c3c(c(=O)oc12)CCC3	none (no result: 5-HT1A blocker)
Cc1c[nH]c2cccc(OCC(O)CNC(C)(C)C)c12 (stereo not given)	5-HT1A blocker 82
CCc1nn(C(C)C(=O)NCCN2CCN(c3cccc(C)c3C)CC2)c(=O)c2cc3occc3n12 (stereo not given)	5HT1E ag 62.1
Clc1ccc(Cn2ncc3c(N4CCCCC4)ncnc32)cc1	5HT1E antag 33.8
CCCCn1c(=N)n(CC(O)COc2cccc(C)c2)c2ccccc21 (stereo not given)	5-HT1A blocker 43
COc1ccc(NS(=O)(=O)c2ccc3c(c2)CCC(=O)N3)c(OC)c1	none
CCn1c(SCC(=O)O)nc2sc3c(c2c1=O)CCC3	none (no result: 5-HT1A blocker)
Cc1ccc(NC(=O)c2cc(-c3ccco3)on2)cc1C	S1P1 ag pot 72.4
Cc1ccc(S(=O)(=O)Nc2cccc3ncccc23)s1	5HT1E antag 81.0, 5-HT1A blocker 64.2
O=C(NC1CCCCC1)C(c1cccs1)N(Cc1cccs1)C(=O)c1ccco1 (stereo not given)	5-HT1A blocker 50
O=C(CSc1nc2ccccc2s1)Nc1ncccn1	none
COCCn1c(CCC(=O)O)nc2c1c(=O)[nH]c(=O)n2CC(C)C	none
CC1CN(c2oc(-c3ccco3)nc2S(=O)(=O)c2ccccc2)CC(C)O1 (stereo not given)	none
O=C(NCCCN1CCN(c2ccc(F)cc2)CC1)c1cccc(N2CCCC2=O)c1	5-HT1A blocker 71
Cc1ccccc1OCc1nc(-c2ccc(NC(=O)c3ccco3)cc2)no1	none (no result: S1P1 ag pot, S1P3 agonist)
CCCOc1ccccc1C1CC(=O)Nc2cc3c(cc21)OCCO3 (stereo not given)	5HT1E antag 71, 5-HT1A blocker 75
Cc1ccccc1Cn1cc(NC(=O)c2noc3c2CC(C(C)(C)C)CC3)cn1 (stereo not given)	HTR1A agonist 26.0
CCN1CCN(C(c2cccs2)C(C)NS(=O)(=O)c2ccc(Br)cc2)CC1 (stereo not given)	none (no result: S1P1 ag pot, S1P3 agonist)
C=CCOn1c(=O)c(=O)n(OCc2ccccc2)c2ccccc21	none
CCOc1ccccc1-n1c(SCC(N)=O)nnc1-c1ccccc1	none
O=C(CN1CCC(NC(=O)c2cccc(F)c2)CC1)NCc1ccccc1F	HTR1A agonist 27 (no result: S1P1 ag pot, S1P3 agonist)
Cc1ccc2[nH]c3c(NCc4ccco4)ncnc3c2c1	S1P1 ag pot 65.0
CC(C)Nc1nc(C#N)nc(NC(C)C)n1	5HT1E antag 31
CCOC(=O)c1sc2nc(NC(=O)C3CCCCC3)sc2c1C	S1P1 ag pot 74
COc1ccc(-c2cnnn2-c2ccc(NC(=O)c3ccco3)cc2)cc1OC	5HT1E antag 47 (no result: S1P1 ag pot, S1P3 agonist)
O=C(CCCn1nnc(-c2cccnc2)n1)c1ccc(F)cc1	none
CCCCCOC(=O)CSc1nnc(-c2ccccc2)c(=O)[nH]1	none
Cn1c(=O)c2c(-c3ccccc3)n(C3CCCCC3)cc2n(C)c1=O	S1P3 agonist 13
CC(C)C(CO)NC(=O)CC(=O)NC(CO)C(C)C (stereo not given)	none
O=C1CC(c2cccnc2)c2cc3c(cc2N1)OCO3 (stereo not given)	none
CN(C)CC(O)COc1cc2ccccc2cc1C(=O)N1CCCCC1 (stereo not given)	none
CCOC(=O)c1[nH]c2c(c1C)C(=O)CC(c1ccc(OCC)c(OC)c1)C2 (stereo not given)	none (no result: S1P1 ag pot, S1P3 agonist)
O=C(CN1CCN(c2ccc(Cl)cc2)CC1)c1ccc2c(c1)OCO2	5HT1E ag 15
COc1ccc(OCc2nnc(SC3CCOC3=O)n2-c2ccccc2)cc1 (stereo not given)	none
Cc1noc(C)c1COc1cccc(C(=O)OCC(=O)N2CC(=O)Nc3ccccc32)c1	5HT1E antag 38.2
Cn1c(=O)c2c(nc(N3CCCCCC3)n2CC(=O)c2ccccc2)n(C)c1=O	none
O=C(c1ccco1)N1CCN(/C(=N/S(=O)(=O)c2cccs2)c2ccccc2Cl)CC1	HTR1A agonist 29.2
COc1cc(-c2nnc3sc(C4CCCCC4)nn23)cc(OC)c1OC	5HT1E antag 40
Cc1ccc(NC(=O)CSc2n[nH]c(-c3ccncc3)n2)cc1	none
CCN(CCCNC(=O)COc1cc(=O)n(C)c2ccccc12)c1cccc(C)c1	5HT1E ag 24
O=C(NCCCN1CCN(c2cccc(Cl)c2)CC1)C1CCC(=O)N1Cc1ccccc1Cl (stereo not given)	5HT1E ag 14
Cn1c2ccccc2c2nnc(SCN3C(=O)c4ccccc4C3=O)nc21	none
CC1=C(C(=O)OC2CCCCC2)C(c2ccco2)C2=C(CC(C)(C)CC2=O)N1 (stereo not given)	5HT1E antag 44 (no result: S1P1 ag pot)
Cc1ccc2nc(SCCC#N)nc(C)c2c1	none
CCOC(=O)N1CCN(C(=O)c2ccc(CN(c3ccccc3)S(C)(=O)=O)cc2)CC1	none (no result: S1P1 ag pot, S1P3 agonist)
Cn1c(Cl)nc2ccccc21	none
CC(C)(C)NC(=O)C(c1ccco1)N(C(=O)Cn1nnc(-c2ccc(F)cc2)n1)c1cccc(F)c1 (stereo not given)	5HT1E ag 10.0
CCOc1ccc(N2C(=O)CC(n3nc(C)cc3C)C2=O)cc1 (stereo not given)	none
NC(=O)N1CC(O)CC1C(=O)Nc1ccc(Cl)c(Cl)c1 (stereo not given)	none
Cc1cc(C(=O)NCCN2CCN(c3cccc(Cl)c3)CC2)n(-c2ccccc2)n1	HTR1A agonist 31
COc1ccccc1NC(=O)CSc1nnc(-c2ccncc2)n1CC1CCCO1 (stereo not given)	HTR1A agonist 37.2
O=C(CC1Oc2ccccc2NC1=O)NCCc1ccccc1 (stereo not given)	HTR1A agonist 49
O=C(CSc1cccc2cccnc12)N1CCCC1	5HT1E antag 42

Screening results: PubChem, The Scripps Research Institute Molecular Screening Center
